Calls of active or inactive are those of the source. No cut-off for these calls is given here.
What was measured:
[1] = Lipophilicity, log kw of compound by RP-HPLC; type: physicochemical
Summary of the method: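 RP-HPLC on end-capped C18 column, acetonitrile-containing mobile phase at several concentrations; uracil as unretained marker for dead volume; UV detection at 214 nm, room temperature; three measurement sets averaged; log kw obtained by extrapolation of linear log k versus organic modifier fraction (log k = log kw − Sφ).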

Mus musculus [2] = test: Anticonvulsant activity in mouse at 300 mg/kg, ip; type: functional, organism-based; design: dose 300 mg/kg
Summary of the method: (§1)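 Phase I screen: intraperitoneal injection into mice as suspension in 0.5% methylcellulose at 30, 100 and 300 mg/kg; MES, subcutaneous pentylenetetrazole and rota-rod minimal motor impairment assessed at 0.5 h and 4 h after dosing (2 h also reported for some MES readings). Value is minimum dose showing activity or toxicity.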

Mus musculus [3] = test: Anticonvulsant activity in ip dosed mouse after 4 hrs by maximal electroshock test; type: functional; summary of the method: as §1
Mus musculus [4] = test: Anticonvulsant activity in ip dosed mouse after 4 hrs by subcutaneous pentylenetetrazole test; type: functional; summary of the method: as §1
Mus musculus [5] = test: Anticonvulsant activity in mouse at 100 mg/kg, ip; type: functional, organism-based; design: dose 100 mg/kg; summary of the method: as §1
Rattus norvegicus [6] = test: Neurotoxicity in rat at 30 mg/kg, po after 0.25 hrs by rotarod test; type: toxicity, organism-based; design: dose 30 mg/kg, route oral; conditions: in vivo
Summary of the method: (§2)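 Phase VIa: oral administration to rats, four animals, fixed 30 mg/kg; MES protection and rota-rod neurotoxicity read at 0.25, 0.5, 1, 2 and 4 h post dose. Reported as number of animals protected (or showing toxicity) over number tested.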

Rattus norvegicus [7] = test: Neurotoxicity in rat at 30 mg/kg, po after 0.5 hrs by rotarod test; type: toxicity, organism-based; design: dose 30 mg/kg, route oral; conditions: in vivo; summary of the method: as §2
Rattus norvegicus [8] = test: Neurotoxicity in rat at 30 mg/kg, po after 1 hr by rotarod test; type: toxicity, organism-based; design: dose 30 mg/kg, route oral; conditions: in vivo; summary of the method: as §2
Rattus norvegicus [9] = test: Neurotoxicity in rat at 30 mg/kg, po after 2 hrs by rotarod test; type: toxicity, organism-based; design: dose 30 mg/kg, route oral; conditions: in vivo; summary of the method: as §2
Rattus norvegicus [10] = test: Neurotoxicity in rat at 30 mg/kg, po after 4 hrs by rotarod test; type: toxicity, organism-based; design: dose 30 mg/kg, route oral; conditions: in vivo; summary of the method: as §2
Rattus norvegicus [11] = organism: Rattus norvegicus; test: Displacement of [3H]muscimol from GABAA receptor in rat brain cortex; type: tissue-based
Summary of the method: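 Rat brain membranes washed repeatedly in ice-cold 50 mM Tris-HCl pH 7.4, stored at −20 °C at least 18 h; incubated 10 min at 0 °C with 3 nM [3H]muscimol (stock) and eight test concentrations 10^-11–10^-4 M; nonspecific binding with GABA; filtration, scintillation counting, duplicates, iterative curve fitting.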

Mus musculus [12] = test: Neurotoxicity in ip dosed mouse after 0.5 hrs by rotarod test; type: toxicity, organism-based; conditions: in vivo; summary of the method: as §1
Mus musculus [13] = test: Neurotoxicity in ip dosed mouse after 4 hrs by rotarod test; type: toxicity, organism-based; conditions: in vivo; summary of the method: as §1
Mus musculus [14] = test: Anticonvulsant activity in ip dosed mouse after 0.5 hrs by maximal electroshock test; type: functional; summary of the method: as §1
Rattus norvegicus [15] = test: Anticonvulsant activity in po dosed rat after 2 hrs by maximal electroshock test; type: functional
Summary of the method: (§3)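 Phase II quantification in rats after oral dosing: median effective dose in MES and scPTZ seizure tests determined at the previously estimated time of peak effect, 2 h.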

Rattus norvegicus [16] = test: Anticonvulsant activity in po dosed rat after 2 hrs by subcutaneous pentylenetetrazole test; type: functional; summary of the method: as §3
Mus musculus [17] = test: Toxicity in mouse at 30 mg/kg, ip; type: organism-based; design: dose 30 mg/kg, route intraperitoneal; conditions: in vivo; summary of the method: as §1
Mus musculus [18] = test: Anticonvulsant activity in ip dosed mouse after 0.5 hrs by subcutaneous pentylenetetrazole test; type: functional; summary of the method: as §1
Mus musculus [19] = test: Anticonvulsant activity in ip dosed mouse after 2 hrs by maximal electroshock test; type: functional; summary of the method: as §1

| logKw [1] | Activity (Rattus norvegicus [11]) | Structure (SMILES) | Activity (Mus musculus [2]) | Activity (Mus musculus [3]) | Minimum neurotoxic dose (Mus musculus [12]) | also measured |
| --- | --- | --- | --- | --- | --- | --- |
| 2.976 | – | CC1CCCC2(CC(=O)N(Nc3ccc(Cl)cc3Cl)C2=O)C1 (stereo unspecified) | inactive | – | – | – |
| 2.634 | inactive | O=C1CC2(CCCCC2)C(=O)N1Nc1ccc(Cl)cc1Cl | – | 100 mg/kg | – | Activity (Mus musculus [4]): 300 mg/kg; Activity (Mus musculus [5]): Active; Activity (Rattus norvegicus [6]): Non-toxic; Activity (Rattus norvegicus [7]): Non-toxic; Activity (Rattus norvegicus [8]): Non-toxic; Activity (Rattus norvegicus [9]): Non-toxic; Activity (Rattus norvegicus [10]): Non-toxic |
| 2.977 | – | CC1CCC2(CC1)CC(=O)N(Nc1ccc(Cl)cc1Cl)C2=O (stereo unspecified) | inactive | – | 100 mg/kg | Activity (Mus musculus [13]): 100 mg/kg |
| 2.515 | – | CC1CCCCC12CC(=O)N(Nc1ccccc1Cl)C2=O (stereo unspecified) | inactive | – | 100 mg/kg | – |
| 2.419 | inactive | O=C1CC2(CCCC2)C(=O)N1Nc1ccc(Cl)cc1Cl | – | 300 mg/kg | 300 mg/kg | Activity (Mus musculus [14]): 100 mg/kg; Activity (Mus musculus [5]): Active; Activity (Rattus norvegicus [6]): Non-toxic; Activity (Rattus norvegicus [7]): Non-toxic; Activity (Rattus norvegicus [8]): Non-toxic; Activity (Rattus norvegicus [9]): Non-toxic; Activity (Rattus norvegicus [10]): Non-toxic; ED50 (Rattus norvegicus [15]): > 180 mg/kg; TD50 (Rattus norvegicus [15]): > 250 mg/kg; ED50 (Rattus norvegicus [16]): > 125 mg/kg; TD50 (Rattus norvegicus [16]): > 250 mg/kg |
| 2.896 | – | O=C1CC(C2CCCCC2)C(=O)N1Nc1ccc(Cl)cc1Cl (stereo unspecified) | inactive | – | – | – |
| 2.536 | – | O=C1CC(C2CCCCC2)C(=O)N1Nc1ccccc1Cl (stereo unspecified) | inactive | – | – | – |
| 2.337 | inactive | O=C1CC2(CCCCC2)C(=O)N1Nc1ccc(Br)cc1 | – | 100 mg/kg | 30 mg/kg | Activity (Mus musculus [5]): Active; Activity (Mus musculus [17]): Toxic |
| 2.322 | – | O=C1CC2(CCCCC2)C(=O)N1Nc1ccccc1Cl | inactive | – | – | – |
| 2.115 | inactive | O=C1CC2(CCCC2)C(=O)N1Nc1ccc(Br)cc1 | Active | 300 mg/kg | 100 mg/kg | Activity (Mus musculus [18]): 300 mg/kg; Activity (Mus musculus [19]): 100 mg/kg |
| 2.847 | – | CC1CCCCC12CC(=O)N(Nc1ccc(Cl)cc1Cl)C2=O (stereo unspecified) | Active | 300 mg/kg | – | Activity (Mus musculus [18]): 300 mg/kg |
| 2.561 | – | CC1CCCCC12CC(=O)N(Nc1ccc(Br)cc1)C2=O (stereo unspecified) | Active | 300 mg/kg | – | Activity (Mus musculus [13]): 300 mg/kg; Activity (Mus musculus [19]): 100 mg/kg |
| 2.095 | – | O=C1CC2(CCCC2)C(=O)N1Nc1ccccc1Cl | Active | – | – | Activity (Mus musculus [14]): 300 mg/kg; Activity (Mus musculus [18]): 300 mg/kg; Activity (Rattus norvegicus [6]): Non-toxic; Activity (Rattus norvegicus [7]): Non-toxic; Activity (Rattus norvegicus [8]): Non-toxic; Activity (Rattus norvegicus [9]): Non-toxic; Activity (Rattus norvegicus [10]): Non-toxic |
